pIC50: −log10 of the molar value. Activity calls are given as the source filed them. The rule behind the calls is not given here.
Key:
[1] = test system: Trypanosoma cruzi; assay: Trypanocidal activity against bloodstream trypomastigote stage of Trypanosoma cruzi Y infected in BALB/c mouse assessed as reduction of survival rate at 10 mg/kg/day, ip qd administered for 5 days measured daily until day 30 post-infection; type: functional, organism-based
Method in brief: (§1)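 Female BALB/c mice (20–24 g) infected ip with 10^4 Y-strain bloodstream trypomastigotes; only parasitemic animals used. Compounds dissolved in DMSO, freshly diluted in propylene glycol, given ip at 10 mg/kg/day for 5 days from 5 dpi, with an untreated group. Parasitemia counted by Pizzi–Brener in 5 μL tail blood at 5, 8, 10 dpi; mortality checked daily to 30 dpi.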

[2] = test system: Trypanosoma cruzi; assay: Trypanocidal activity against bloodstream trypomastigote stage of Trypanosoma cruzi Y infected in BALB/c mouse assessed as reduction of parasitemia at 10 mg/kg/day, ip qd administered for 5 days measured on day 10 post-infection by microscopic analysis relative to control; type: functional; parameters: scale not given: the % may be the effect or the level left; conditions: route intraperitoneal; method in brief: as §1
[3] = test system: Trypanosoma cruzi; assay: Trypanocidal activity against bloodstream trypomastigote stage of Trypanosoma cruzi Y infected in BALB/c mouse assessed as reduction of parasitemia at 10 mg/kg/day, ip qd administered for 3 days measured on day 8 post-infection by microscopic analysis relative to control; type: functional; parameters: scale not given: the % may be the effect or the level left; conditions: route intraperitoneal; method in brief: as §1
[4] = test system: Leishmania infantum; assay: Leishmanicidal activity against promastigote stage of Leishmania infantum MCAN/ES/96/BCN150 infected in BALB/c mouse assessed as reduction of parasite burden in liver at 5 mg/kg, ip qd administered for 5 days measured after 7 days by limiting dilution assay relative to untreated control; type: functional
Method in brief: (§2)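 BALB/c mice infected intracardially under pentobarbital anaesthesia with 10^7 stationary L. infantum BCN150 promastigotes. From day 21 post-infection, dosed ip once daily for 5 days in 0.1 mL propylene glycol, with an untreated control group. Killed 7 days later; spleen and liver burdens by limiting dilution and expressed as % reduction versus controls.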

[5] = test system: Leishmania infantum; assay: Leishmanicidal activity against promastigote stage of Leishmania infantum MCAN/ES/96/BCN150 infected in BALB/c mouse assessed as reduction of parasite burden in spleen at 5 mg/kg, ip qd administered for 5 days measured after 7 days by limiting dilution assay relative to untreated control; type: functional; method in brief: as §2
[6] = test system: Leishmania amazonensis; assay: Leishmanicidal activity against intracellular amastigote stage of Leishmania amazonensis MHOM/Br/79/Maria infected in mouse J774 cells assessed as reduction of parasite load after 48 hrs by resazurin dye-based fluorometric analysis; type: functional, organism-based; conditions: Leishmania amazonensis, MHOM/Br/79/Maria, J774, 48 h; read-out: IC50
Method in brief: (§3)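 J774 macrophages (5 × 10^4/well) infected with stationary promastigotes at 1:10, 24 h at 33 °C then 24 h at 37 °C, 5% CO2, and washed free of promastigotes. Then 2-fold serial dilutions in triplicate for 48 h at 37 °C. Cells lysed with RPMI with 0.048% HEPES and 0.006% SDS, transformed in Schneider's 3 days at 26 °C, resazurin 3 h, fluorescence 535/590 nm.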

[7] = test system: Leishmania infantum; assay: Leishmanicidal activity against intracellular amastigote stage of Leishmania infantum MCAN/ES/96/BCN150 infected in mouse J774 cells assessed as reduction of parasite load after 48 hrs by resazurin dye-based fluorometric analysis; type: functional, organism-based; conditions: Leishmania infantum, MCAN/ES/96/BCN150, J774, 48 h; read-out: IC50; method in brief: as §3
[8] = Selectivity index, ratio of CC50 for mouse J774 cells to IC50 for extracellular promastigote stage of Leishmania amazonensis MHOM/Br/79/Maria; type: functional
[9] = Selectivity index, ratio of CC50 for mouse J774 cells to IC50 for extracellular promastigote stage of Leishmania guyanensis 141/93; type: functional
[10] = Selectivity index, ratio of CC50 for mouse NCTC-929 cells to IC50 for extracellular epimastigote stage of Trypanosoma cruzi CL-B5; type: functional
[11] = Cytotoxicity against mouse NCTC-929 cells assessed as reduction of cell viability after 24 hrs by resazurin dye-based […]
Method in brief: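 NCTC clone 929 fibroblasts in DMEM with 10% FBS and 2 mM L-glutamine, plated at 3 × 10^4 cells/well and grown overnight at 37 °C, 5% CO2. Compounds in fresh medium for 24 h, then 2 mM resazurin solution added for 3 h. Absorbance read at 570 and 595 nm; CC50 taken as 50% viability loss versus untreated cells, by probit analysis.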

[12] = Cytotoxicity against mouse J774 cells assessed as reduction of cell viability after 24 hrs by resazurin dye-based fluorometric analysis
Method in brief: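 J774 macrophages in RPMI 1640 with 10% heat-inactivated FBS, seeded at 5 × 10^4 cells/well and attached 24 h at 37 °C, 5% CO2. Medium swapped for drug dilutions for 24 h. Then 2.5 mM resazurin stock added for 3 h, fluorescence read at 535 nm excitation / 590 nm emission. Triplicate; CC50 from probit analysis.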

[13] = test system: Leishmania amazonensis; assay: Leishmanicidal activity against extracellular promastigote stage of Leishmania amazonensis MHOM/Br/79/Maria assessed as reduction of parasite load after 48 hrs by resazurin dye-based fluorometric analysis; type: functional, organism-based; conditions: for pIC50: Leishmania amazonensis, MHOM/Br/79/Maria, 48 h, read-out: IC50
Method in brief: (§4)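 Log-phase promastigotes cultured in Schneider's medium with 20% heat-inactivated FBS at 26 °C, 2.5 × 10^5 per well. DMSO-dissolved compounds added as 2-fold serial dilutions, final DMSO ≤0.2% (v/v), 48 h at 26 °C. Growth read by 2.5 mM resazurin stock, fluorescence 535/590 nm. Triplicate; IC50 by probit analysis.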

[14] = test system: Leishmania guyanensis; assay: Leishmanicidal activity against extracellular promastigote stage of Leishmania guyanensis 141/93 assessed as reduction of parasite load after 48 hrs by resazurin dye-based fluorometric analysis; type: functional, organism-based; conditions: for pIC50: Leishmania guyanensis, 141/93, 48 h, read-out: IC50; method in brief: as §4
[15] = test system: Leishmania braziliensis; assay: Leishmanicidal activity against extracellular promastigote stage of Leishmania braziliensis 2903 assessed as reduction of parasite load after 48 hrs by resazurin dye-based fluorometric analysis; type: functional, organism-based; conditions: for pIC50: Leishmania braziliensis, 2903, 48 h, read-out: IC50; method in brief: as §4
[16] = test system: Leishmania infantum; assay: Leishmanicidal activity against extracellular promastigote stage of Leishmania infantum MCAN/ES/96/BCN150 assessed as reduction of parasite load after 48 hrs by resazurin dye-based fluorometric analysis; type: functional, organism-based; conditions: for pIC50: Leishmania infantum, MCAN/ES/96/BCN150, 48 h, read-out: IC50; method in brief: as §4
[17] = test system: Trypanosoma cruzi; assay: Trypanocidal activity against extracellular epimastigote stage of Trypanosoma cruzi CL-B5 assessed as reduction of parasite load after 72 hrs by CPRG-based colorimetric analysis; conditions: for pIC50: Trypanosoma cruzi, CL-B5, 72 h, read-out: IC50
[18] = test system: Trypanosoma cruzi; assay: Trypanocidal activity against intracellular amastigote stage of Trypanosoma cruzi CL-B5 infected in mouse NCTC-929 cells assessed as reduction of parasite load after 7 days by CPRG-based colorimetric analysis
[19] = Selectivity index, ratio of CC50 for mouse J774 cells to IC50 for extracellular promastigote stage of Leishmania infantum MCAN/ES/96/BCN150; type: functional

| Compound | Activity [4] | pIC50 [6] | pIC50 [7] | Ratio CC50/IC50 [8] | CC50 at 24 h [11] [µM] | CC50 at 24 h [12] [µM] | pIC50 [13] | pIC50 [14] | pIC50 [15] | pIC50 [16] | pIC50 [17] | also measured |
| --- | --- | --- | --- | --- | --- | --- | --- | --- | --- | --- | --- | --- |
| O=S(=O)(Nc1cccc2cnccc12)c1cccc2ccccc12 | inactive | 4.37 | 4.64 | >10.4 | 187 | ≥ 300 | 4.61 | 4.80 | 4.64 | 4.69 | 4.01 | Activity [1]: Active; Activity [2]: 60%; Activity [3]: 72%; Activity [5]: inactive; Ratio CC50/IC50 [9]: > 16.2; Ratio CC50/IC50 [10]: >1.9; pIC50 ([18]; Trypanosoma cruzi, CL-B5, NCTC-929, 168 h, read-out: IC50): 3.85 |
| O=C(Cn1ccnc1[N+](=O)[O-])NCc1ccccc1 [BENZNIDAZOLE] | – | – | – | – | > 194 | ≥ 300 | – | – | – | – | – | – |
| O=S(=O)(Nc1ccc2ncsc2c1)c1ccccc1 | inactive | 4.11 | 4.41 | >3.1 | – | ≥ 300 | 4.08 | 4.63 | 4.51 | 4.74 | – | Activity ([5]; route intraperitoneal): 53.51%; Ratio CC50/IC50 [19]: > 13.9; IC50 [17]: Not Active; IC50 ([18]; nctc-929): Not Active |
| CCCCCCCCCCCCCCCCOP(=O)([O-])OCC[N+](C)(C)C [MILTEFOSINE] | – | 4.68 | 4.63 | – | – | 136 | 4.47 | 4.35 | 5.12 | 4.75 | – | – |
| O=S(=O)(c1cccc2ccccc12)N1CCc2ccccc2C1 | – | – | – | – | > 310 | ≥ 300 | – | – | – | – | 3.94 | IC50 [13]: Not Active; IC50 [14]: Not Active; IC50 [15]: Not Active; IC50 [16]: Not Active |

From ChEMBL document CHEMBL3085685, “In vitro and in vivo antileishmanial and trypanocidal studies of new N-benzene- and N-naphthalenesulfonamide derivatives” (J Med Chem, 2013)
